Molecules are shown by their SMILES. The source made the active and inactive calls. The rule behind the calls is not given here.

For assay [1], the target named is T1, Microtubule-associated protein tau (Homo sapiens, UniProt P10636). Put plainly: Displacement of Bis-ANS from solvent exposed hydrophobic site of non-aggregated human full length recombinant tau-441 expressed in Escherichia coli assessed as reduction in fluorescence intensity at 120 uM incubated for 72 hrs by Bis-ANS fluorescence assay. In short, it runs like this:
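Competition control: non-aggregated tau441 (909 μg/mL) is held with compound and without heparin for 72 h at 37 °C. It is then mixed with Bis-ANS (100 μM final) for 60 min at room temperature. Fluorescence is read at 25 °C, ex 350 nm, emission 400–600 nm, and loss of 510 nm signal is taken as Bis-ANS displacement from tau hydrophobic sites.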

Assay [2] deals with T1, Microtubule-associated protein tau. Put plainly: Inhibition of human full length recombinant tau-441 expressed in Escherichia coli assessed as inhibition of heparin-induced protein aggregation by measuring reduction in fluorescence intensity at 5 to 120 uM incubated for 72 hrs by Proteo-stat fluorescence aggregation assay. The settings on record: dose microM 5-120, time 72.0 hrs. In short, it runs like this:
(§1)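 Recombinant full-length tau441 (19.8 μM final, 909 μg/mL) is aggregated with heparin (4.95 μM final) in pH 6.8 tau buffer (MES, EGTA, NaCl) for 72 h at 37 °C. Compounds are dissolved in DMSO and added at 5, 40, 120 or 250 μM final. A 10 μL aliquot is mixed 10:1 v/v with Proteostat reagent and read at ex 550/em 600 nm. Triplicates. IC50 comes from a sigmoidal dose-response fit.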

Assay [3] shares this target. Put plainly: Inhibition of human full length recombinant tau-441 expressed in Escherichia coli assessed as inhibition of heparin-induced beta-sheet formation and protein aggregation by measuring fluorescence intensity at 120 uM incubated for 72 hrs by Proteo-stat fluorescence aggregation assay. In short, it runs like this: as §1
The target is the same in assay [4]. Put plainly: Inhibition of human full length recombinant tau-441 expressed in Escherichia coli assessed as inhibition of heparin-induced protein aggregation by measuring reduction in fluorescence intensity incubated for 72 hrs by Proteo-stat fluorescence aggregation assay.
Assay [5] has the same target. As to the kind of experiment: Inhibition of human full length recombinant tau-441 expressed in Escherichia coli assessed as inhibition of heparin-induced protein aggregation by measuring fluorescence intensity at 120 uM incubated for 72 hrs by Bis-ANS fluorescence assay. Summed up:
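Tau441 (19.8 μM) with heparin (4.95 μM) and compound (120 μM) in DMSO/tau buffer pH 6.8 is aged 72 h at 37 °C. A 10 μL aliquot gets Bis-ANS (100 μM final, from stock in 20 mM Tris pH 7.4) for 60 min at room temperature. Emission is scanned 400–600 nm at 25 °C (ex 350 nm) and the 510 nm intensity is taken. Triplicate measurements.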

For assay [6] the target is unchanged. As to the kind of experiment: Inhibition of human full length recombinant tau-441 expressed in Escherichia coli assessed as inhibition of heparin-induced protein aggregation by measuring reduction in fibrillization by measuring reduction in short and long filaments and fibrillar network formation at 120 uM incubated for 72 hrs by transmission electron microscopy.

A short description of assay [7]: Inhibition of N-terminal His6-tagged human tau K18deltaK280 mutant assessed as inhibition of protein aggregation.

T1 sequence (P10636 whole entry): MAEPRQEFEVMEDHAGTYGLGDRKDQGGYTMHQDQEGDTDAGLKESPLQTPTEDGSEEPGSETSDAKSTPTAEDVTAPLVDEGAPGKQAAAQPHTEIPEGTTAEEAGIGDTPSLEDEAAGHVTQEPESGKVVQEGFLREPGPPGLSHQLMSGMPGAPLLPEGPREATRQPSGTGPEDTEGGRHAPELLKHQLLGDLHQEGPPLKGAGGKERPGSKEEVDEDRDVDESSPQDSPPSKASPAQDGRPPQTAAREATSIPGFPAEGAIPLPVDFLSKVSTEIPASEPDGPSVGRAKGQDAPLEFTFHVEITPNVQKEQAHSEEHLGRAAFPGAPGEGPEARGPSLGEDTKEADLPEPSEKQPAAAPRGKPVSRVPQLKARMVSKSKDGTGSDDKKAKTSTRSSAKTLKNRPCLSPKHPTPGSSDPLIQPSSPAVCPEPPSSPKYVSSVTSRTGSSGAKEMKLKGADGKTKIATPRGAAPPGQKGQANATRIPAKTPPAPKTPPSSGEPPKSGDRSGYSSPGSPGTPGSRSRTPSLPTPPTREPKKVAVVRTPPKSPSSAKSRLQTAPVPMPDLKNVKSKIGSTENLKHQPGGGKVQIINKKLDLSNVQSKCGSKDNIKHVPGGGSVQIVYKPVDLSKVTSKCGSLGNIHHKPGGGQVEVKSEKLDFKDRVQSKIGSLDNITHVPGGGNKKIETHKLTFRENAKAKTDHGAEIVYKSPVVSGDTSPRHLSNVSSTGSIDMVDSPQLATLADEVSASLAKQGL

As to `CCCN(CCN1CCN(c2ccc(-c3ccc(O)c(O)c3)cc2)CC1)[C@H]1CCc2nc(N)sc2C1`, the inhibition entry in assay [1], in assay [2] and in assay [6] was “Active” in each case. Moreover, the Activity in assay [3] and in assay [5] was 1000 a.u throughout. For the same molecule, in assay [4] (read-out: IC50), the IC50 (usually the concentration at which inhibition is half-maximal) is 21 µM.
With `CCCN(CCN1CCN(c2ccc3[nH]c4ccccc4c3c2)CC1)[C@H]1CCc2nc(N)sc2C1`, the inhibition entry in assay [1], in assay [2], in assay [5] and in assay [6] was “inactive” each time. Further, in assay [3], the Activity is 7000 a.u. Also, in assay [4], the IC50 result is on record as “Not Active”.
With `O=C(O[C@@H]1Cc2c(O)cc(O)cc2O[C@@H]1c1cc(O)c(O)c(O)c1)c1cc(O)c(O)c(O)c1` [EPIGALOCATECHIN GALLATE], in assay [7], the IC50 is above 200 µM.
On to `CCCN(CCN1CCN(c2ccc(-c3ccc(O)c(O)c3)cc2)CC1)[C@H]1CCc2c(O)cccc2C1`, for which the inhibition result in assay [1], in assay [2] and in assay [6] was “Active” in each case. For the same molecule, the figures for the Activity in assay [3] and in assay [5] were 1000 a.u and 1500 a.u, respectively. In assay [4] (read-out: IC50), the IC50 was determined as 25 µM.
`CCCN(CCN1CCN(c2ccc(-c3ccccc3)cc2)CC1)[C@H]1CCc2nc(N)sc2C1`: the inhibition result in assay [1], in assay [2], in assay [5] and in assay [6] was “inactive” throughout. Also, the Activity in assay [3] came out at 9000 a.u. Further, the IC50 entry in assay [4] is “Not Active”.
Regarding `CN(C)c1ccc2nc3ccc(=[N+](C)C)cc-3sc2c1`, in assay [1], the inhibition (usually the relative decrease from the control value, in per cent) stood at 95%. Further, the inhibition result in assay [2] and in assay [6] was “Active” in each case. Besides, the results for the Activity in assay [3] and in assay [5] were 1000 a.u and 400 a.u, respectively.
